Source: ChEMBL document CHEMBL1131261, “Synthesis and antitumor activity of ring A- and F-modified hexacyclic camptothecin analogues” (J Med Chem, 1998)
In brackets after ≈: the same amount, converted by molar mass.

Tests used:
QG-56 = experiment: In vitro antitumor activity against QG-56 (human lung cancer) cells.; assay type: functional, cell-based
Procedure, shortened: (§1)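 MTT assay of cell growth after 3 days of incubation. IC50 is the dose that inhibits growth of 50% of the cultivated cells, given in ng/mL.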

[1] = target: T1, DNA topoisomerase 1 (Homo sapiens) (UniProt P11387); experiment: Inhibition of topoisomerase-1 compared to SN-38.
T1 sequence (whole entry): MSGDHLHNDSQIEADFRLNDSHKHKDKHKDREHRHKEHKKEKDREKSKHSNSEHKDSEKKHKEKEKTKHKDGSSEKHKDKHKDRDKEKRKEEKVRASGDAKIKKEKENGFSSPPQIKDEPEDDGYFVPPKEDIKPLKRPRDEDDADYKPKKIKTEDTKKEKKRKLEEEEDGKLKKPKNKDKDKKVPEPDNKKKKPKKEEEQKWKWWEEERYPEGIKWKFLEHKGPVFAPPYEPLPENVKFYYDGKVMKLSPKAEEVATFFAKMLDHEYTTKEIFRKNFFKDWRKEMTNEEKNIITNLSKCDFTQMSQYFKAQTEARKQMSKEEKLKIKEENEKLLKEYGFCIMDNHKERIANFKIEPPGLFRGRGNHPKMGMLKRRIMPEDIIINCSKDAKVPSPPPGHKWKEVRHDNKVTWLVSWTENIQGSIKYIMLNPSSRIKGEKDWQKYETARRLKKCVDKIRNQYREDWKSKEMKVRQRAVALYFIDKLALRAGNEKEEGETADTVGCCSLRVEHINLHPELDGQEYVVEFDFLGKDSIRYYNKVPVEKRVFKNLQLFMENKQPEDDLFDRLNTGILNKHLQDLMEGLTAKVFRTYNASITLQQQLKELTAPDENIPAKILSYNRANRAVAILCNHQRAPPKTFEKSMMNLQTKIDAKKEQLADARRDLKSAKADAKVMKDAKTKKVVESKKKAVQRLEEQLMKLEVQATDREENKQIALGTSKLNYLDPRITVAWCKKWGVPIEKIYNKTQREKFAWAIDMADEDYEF
Procedure, shortened: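 DNA relaxation assay with topoisomerase I. IC50 is the concentration that inhibits 50% of the conversion of supercoiled DNA to its relaxed form. Values are given as the ratio of the test IC50 to the IC50 of SN-38.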

HOC-21 cell line = experiment: In vitro antitumor activity against HOC-21 (human ovarian cancer) cells.; assay type: functional, cell-based; procedure, shortened: as §1
P388 = experiment: In vitro antitumor activity against P388 (murine leukemia) cells.; assay type: functional, cell-based; details: Mus musculus

SMILES | IC50 (QG-56) [ng/mL] | Ratio [1] | IC50 (HOC-21 cell line) [ng/mL] | IC50 (P388) [ng/mL]
CC[C@@]1(O)C(=O)OCc2c1cc1n(c2=O)Cc2c-1nc1cc(N)c(O)c3c1c2CCC3 | 11.6 (≈ 0.0277 µM) | 2.6 | > 500 | > 62.5
CC[C@@]1(O)C(=O)OCc2c1cc1n(c2=O)Cc2c-1nc1ccc(OC)c3c1c2CCN3 | 10.6 (≈ 0.0253 µM) | – | 106 (≈ 0.254 µM) | 10.7 (≈ 0.0255 µM)
CC[C@@]1(O)C(=O)OCc2c1cc1n(c2=O)Cc2c-1nc1ccc(OC)c3c1c2CCN3C(C)=O | 29.8 (≈ 0.0646 µM) | – | > 500 | > 62.5
CC[C@@]1(O)C(=O)OCc2c1cc1n(c2=O)Cc2c-1nc1cc(F)c(C)c3c1c2CCC3 | 0.17 (≈ 0.000404 µM) | 0.51 | 2.06 (≈ 0.0049 µM) | 0.22 (≈ 0.000523 µM)
CC[C@@]1(O)C(=O)OCc2c1cc1n(c2=O)Cc2c-1nc1cc(F)c(F)c3c1c2CCC3O (some centres not stated) | 2.62 (≈ 0.00595 µM) | 1.2 | 68.9 (≈ 0.156 µM) | 3.17 (≈ 0.0072 µM)
CC[C@@]1(O)C(=O)OCc2c1cc1n(c2=O)Cc2c-1nc1cc(F)c(F)c3c1c2CCC3 | 0.38 (≈ 0.000895 µM) | 0.7 | 10.9 (≈ 0.0257 µM) | 0.48 (≈ 0.00113 µM)
CC[C@@]1(O)C(=O)OCc2c1cc1n(c2=O)Cc2c-1nc1cccc3c1c2CCC3 | 1.63 (≈ 0.0042 µM) | 4 | 92.9 (≈ 0.239 µM) | 5.23 (≈ 0.0135 µM)
CC[C@@]1(O)C(=O)OCc2c1cc1n(c2=O)Cc2c-1nc1cc(Cl)cc3c1c2CCC3 | 0.53 (≈ 0.00125 µM) | 0.23 | 14 (≈ 0.0331 µM) | 0.73 (≈ 0.00173 µM)
CC[C@@]1(O)C(=O)OCc2c1cc1n(c2=O)Cc2c-1nc1ccc(O)c3c1c2CCC3 | – | 0.47 | – | –
CC[C@@]1(O)C(=O)OCc2c1cc1n(c2=O)Cc2c-1nc1ccc(N)c3c1c2CCO3 | 0.71 (≈ 0.00175 µM) | 1.2 | 57.7 (≈ 0.142 µM) | 2.6 (≈ 0.00641 µM)
CC[C@@]1(O)C(=O)OCc2c1cc1n(c2=O)Cc2c-1nc1cc(F)cc3c1c2CCC3 | 0.16 (≈ 0.000394 µM) | 0.24 | 3.39 (≈ 0.00834 µM) | 0.26 (≈ 0.00064 µM)
CC[C@@]1(O)C(=O)OCc2c1cc1n(c2=O)Cc2c-1nc1ccc(N)c3c1c2CCS3 | 0.4 (≈ 0.000949 µM) | 0.9 | 8.37 (≈ 0.0199 µM) | 1.08 (≈ 0.00256 µM)
CC[C@@]1(O)C(=O)OCc2c1cc1n(c2=O)Cc2c-1nc1cc(OC)cc3c1c2CCC3 | 1.32 (≈ 0.00315 µM) | 0.7 | 17.4 (≈ 0.0416 µM) | 1.01 (≈ 0.00241 µM)
CC[C@@]1(O)C(=O)OCc2c1cc1n(c2=O)Cc2cc3ccccc3nc2-1 | – | 0.39 | – | –
CC[C@@]1(O)C(=O)OCc2c1cc1n(c2=O)Cc2c-1nc1ccc(OC)c3c1c2CCS3 | 3.27 (≈ 0.00749 µM) | – | 80.2 (≈ 0.184 µM) | 6.49 (≈ 0.0149 µM)
CC[C@@]1(O)C(=O)OCc2c1cc1n(c2=O)Cc2c-1nc1ccc(O)c3c1c2CCS3 | 3.68 (≈ 0.00871 µM) | 1.6 | 153 (≈ 0.361 µM) | 8.63 (≈ 0.0204 µM)
CCc1c2c(nc3ccc(O)cc13)-c1cc3c(c(=O)n1C2)COC(=O)[C@]3(O)CC [7-ETHYL-10-HYDROXYCAMPTOTHECIN] | 0.9 (≈ 0.00229 µM) | 1 | 41.2 (≈ 0.105 µM) | 1.44 (≈ 0.00367 µM)
CC[C@@]1(O)C(=O)OCc2c1cc1n(c2=O)Cc2c-1nc1cc(C)cc3c1c2CCC3 | 10.3 (≈ 0.0256 µM) | 3.6 | 101 (≈ 0.251 µM) | 5.05 (≈ 0.0125 µM)
CC[C@@]1(O)C(=O)OCc2c1cc1n(c2=O)Cc2c-1nc1ccc(N)c3c1c2CCC3 | 1.38 (≈ 0.00342 µM) | 1.4 | 35.9 (≈ 0.089 µM) | –
CC[C@@]1(O)C(=O)OCc2c1cc1n(c2=O)Cc2c-1nc1cccc3c1c2CCS3 | 1.71 (≈ 0.00421 µM) | – | 33 (≈ 0.0812 µM) | 3.04 (≈ 0.00748 µM)
CC[C@@]1(O)C(=O)OCc2c1cc1n(c2=O)Cc2c-1nc1ccc(C#N)c3c1c2CCC3 | 4.21 (≈ 0.0102 µM) | 3.9 | 73.5 (≈ 0.178 µM) | 8.14 (≈ 0.0197 µM)
CC[C@@]1(O)C(=O)OCc2c1cc1n(c2=O)Cc2c-1nc1cc(O)cc3c1c2CCC3 | 4.7 (≈ 0.0116 µM) | 0.17 | 20.6 (≈ 0.0509 µM) | 0.99 (≈ 0.00245 µM)
